Data: the EternaBench riboswitch data

Test system: MS2 coat protein
Experiment: apparent Kd, MS2 coat protein; higher = weaker binding; RNA-MaP array; theophylline 2 mM where present
In short: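 Each design was made on Illumina sequencing-chip clusters by stalled E. coli RNA polymerase and titrated with SNAP-549-labelled MS2 coat protein from 0.7 or 1.5 nM, doubling to 3 µM, in the absence and then the presence of constant ligand. The buffer was 100 mM Tris-HCl pH 7.5, 80 mM KCl, 4 mM MgCl2, BSA, DTT, yeast tRNA and Tween-20. The apparent Kd is the median of filtered per-cluster fits of binding curves, with green signal normalised to red-channel RNA signal and control-cluster median Fmax.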

[1] = designed as: OFF switch for theophylline, no ligand
[2] = ligand present: theophylline, designed as: OFF switch for theophylline
[3] = designed as: ON switch for theophylline, no ligand
[4] = ligand present: theophylline, designed as: ON switch for theophylline

Sequence | apparent Kd [1] [nM] | apparent Kd [2] [nM] | apparent Kd [3] [nM] | apparent Kd [4] [nM]
GAGCUGAUGUAGAGAUUAUAUAAAAGAGAUACCAGUACAGAAAUGUACCCUUGGCAGCUCAACUUUACAUGAGGAUCACCCAUGU | 14.8 | 17.5 |  | 
AACAUACAUGAGGAUCACCCAUGUCACGAUACCAGAUACAUGAGGAUCCCUUGGCAGCGUCAUGAGGAUCACCCAUGUUGUACAU | 16.5 | 58.3 |  | 
GCACUACAUGAGGAUCACCCAUGUGCAGAUACCAGAGGUGUAUGCCUCCCUUGGCAGCUGAGUAGGUCUGGAGGGCUAUUGGUUU |  |  | 17.6 | 23.5
GUGGAGACACGAGAUACCAGUCUCUAUAACAUGAGGAUCACCCAUGUAAUGCUCCUCAGGGACCCUUGGCAGCUCAGUAUGAUGA | 32.9 | 134 |  | 
AGUAAUCUAAGAGAUACCAGACGGUAUAUAACAUGAGGAUCACCCAUGUUUUGGGUGUACGUCCCUUGGCAGCUCAAAAUGAUAA |  |  | 230 | 115
AUGCAGGGCAACAGCCACUGUCACGGUGAUACCAGUACCCGUGCGUACCCUUGGCAGCAUCGUGGUACAUGAGGAUCACCCAUGU |  |  | 271 | 180
GAUGAACUAUAUGAUACCAGACAACAUGAGGAUCACCCAUGUGUAUGUCGUCCUCUGCCUGUCCCUUGGCAGCGUAUAGUUUAUC | 32.4 | 193 |  | 
CGAUCUUUCGAAAGAAGGAUCUUGUCUGAUACCAGAGACGAAAGUCUCCCUUGGCAGCAGUGCCAACAUGAGGAUCACCCAUGUU |  |  | 14.5 | 14.8
AGUGUAUCCAUCGAUACCAGCCACCACCGAUAGACCACAUGAGGAUCACCCAUGUUGGGUGGCCCUUGGCAGCGGUGGCUGUGUA |  |  | 287 | 1190
AUACAUGAGGAUCACCCAUGUAUAGUCGAUACCAGCUCAAGGAAGAGCCCUUGGCAGCGACACUGGUAUCCAUGGGUGAUACCAG |  |  | 22.3 | 31.5
AUUUACAUGGUCAUAUAUAUAUCGUCAGAUACCAGACUAGAUAUAGUCCCUUGGCAGCUGUUACAUGAGGAUCACCCAUGUUAUA | 129 | 110 |  | 
ACAUGAGCAUCAGCCUUGUAGGAACUAGAUACCAGCCCAACAUGAGGCCCUUGGCAGCUGACAACAUGAGGAUCACCCAUGUCAC | 36.2 | 34.1 |  | 
ACACAUGAGGAUCACCCAUGUUCAAUAGAUACCAGUGAUACGGUGCACCCUUGGCAGCUGUUGCUGAGUGAUGGUUCCCUCGGAA |  |  | 55.2 | 77.7
UAUACAUGAGGAUCACCCAUGUGCCAUGAUACCAGACAUGAAAAUGUCCCUUGGCAGCAUGGGAAAUGUAUAGCGGGAAACCCGA |  |  | 72.6 | 704
UACAUGAGGAUCACCCAUGUAUAGAGGGAUACCAGUGUCAGUGAGCACCCUUGGCAGCCCGCGAACAAUGGGUGCGCUAUAUAGU | 26.3 | 62.2 |  | 
CGGUUUGUGAUGGAUACCAGCAGUGUGGCUGUUUAUCCUGACAUGAGGAUCACCCAUGUGUGCCCUUGGCAGCUGUUGUGGGCUG | 76.5 | 130 |  | 
GAUGAACUAUAUGAUACCAGACAACAUGAGGAUCACCCAUGUGAAUGUCGUCCUCUGCCUGUCCCUUGGCAGCGUAUAGUUUAUC | 29.6 | 177 |  | 
ACACAUGAGGAUCACCCAUGUGCAAUAGAUACCAGUGACGCGGUGCACCCUUGGCAGCUGUUGCUGAGUGAUGGUUCCCUCGGAA | 36.6 | 58.5 |  | 
AAUCUGUCGGGUGAUACCAGCCUCGGCGCAUCUCGCACCGAACAUGAGGAUCACCCAUGUGGCCCUUGGCAGCACAUGACAAAUC |  |  | 371 | 82.2
UUUACAUGAGGAUCACCCAUGUGCCAUGAUACCAGACAUGAAAAUGUCCCUUGGCAGCAUGAGUGAUUCAUCCGAAAGGAUGUUU |  |  | 121 | 673
UCAUAUUAGAUAGAUGUAAGGUAUCAUGAUACCAGUAGAUAAUUAUACCCUUGGCAGCAUAACAUGAGGAUCACCCAUGUACAUG | 21.3 | 20.9 |  | 
UUUGAUAGGACAGAUACCAGCGUGUUGUUGAACAUGAGGAUCACCCAUGUAGUGAUCGAGCGCCCUUGGCAGCUGGUUUGUUAGG |  |  | 382 | 306
CCUCGACAUGAGGAUCACCCAUGUAGAGAUACCAGCCUGUGAGAUGGCCCUUGGCAGCUCAUAUAGGGUACAGGAGUCGUUUUGA | 23.2 | 85.1 |  | 
GGGCCUGUAGGCAGGCCCACAGCGGGUGAUACCAGCAAUAAAACUUGCCCUUGGCAGCACACAGCUACAUGAGGAUCACCCAUGU |  |  | 41.2 | 70.5
AGCAUUGUAACAGAUACCAGACUUUUAAUGCCUCUAAUUACAUGAGGAUCACCCAUGUUUGUCCCUUGGCAGCUGUUAUGAUGCA | 119 | 226 |  | 
